# Reference: ChEMBL document CHEMBL1156631 (J Med Chem, 2008)
# Target: T1, Cannabinoid receptor 1 (Homo sapiens, UniProt P21554)
# Test: Agonist activity at human CB1 receptor expressed in Sf9 cells by GTP-europium binding assay
# Summary of the method: (§1)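 Membranes were from Sf9 insect cells cotransfected with CB1 or CB2 plus Gαi3 (Bmax 1.7 pmol/mL). Compound (0.01 nM–10 µM, 1% DMSO final) was added to buffer with Hepes, BSA, 10 mM MgCl2, 150 mM NaCl, 5 µM GDP, 10 nM GTP-europium, saponin and membranes (CB1 4.5 µg/well, CB2 14 µg/well). 100% efficacy was set by 3 µM reference agonist.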
# T1 sequence (P21554 whole entry): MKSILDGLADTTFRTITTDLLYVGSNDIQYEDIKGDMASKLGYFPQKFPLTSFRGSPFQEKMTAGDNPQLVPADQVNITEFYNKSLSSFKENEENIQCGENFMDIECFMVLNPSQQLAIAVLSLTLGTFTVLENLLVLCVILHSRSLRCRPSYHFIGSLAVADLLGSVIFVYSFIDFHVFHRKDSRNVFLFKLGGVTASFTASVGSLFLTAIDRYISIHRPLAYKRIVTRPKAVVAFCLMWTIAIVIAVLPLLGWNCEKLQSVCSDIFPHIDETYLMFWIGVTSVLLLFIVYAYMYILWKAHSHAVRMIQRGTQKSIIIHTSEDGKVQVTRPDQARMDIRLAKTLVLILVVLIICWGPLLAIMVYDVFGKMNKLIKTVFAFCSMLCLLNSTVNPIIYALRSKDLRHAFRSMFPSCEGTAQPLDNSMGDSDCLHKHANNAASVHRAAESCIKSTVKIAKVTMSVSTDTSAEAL
row,Compound,EC50 [nM]
1,CCn1c2ccccc2c2cc(NC(=O)CCc3nc(-c4cccc(Cl)c4)no3)ccc21,> 10000
2,CCn1c2ccccc2c2cc(NC(=O)CCc3cc(-c4ccccc4F)no3)ccc21,> 10000
3,CCn1c2ccccc2c2cc(NC(=O)CCc3nc(-c4ccccc4C(C)C)no3)ccc21,> 10000
4,CCn1c2ccccc2c2cc(NC(=O)CCc3nc(-c4ccc(F)cc4C)no3)ccc21,1400
5,CCn1c2ccccc2c2cc(NC(=O)CCc3nc(-c4ccc(F)cc4)no3)ccc21,1200
6,Fc1ccc(-c2noc(CCCNc3nc4ccc(Cl)cc4s3)n2)c(Cl)c1,3300
7,CC(C)(C)c1ncc(NC(=O)CCc2nc(-c3ccc(F)cc3Cl)no2)cn1,> 10000
8,CCn1c2ccccc2c2cc(NC(=O)CCc3nc(C4CCOCC4)no3)ccc21,> 10000
9,CCn1c2ccccc2c2cc(NC(=O)CCc3nc(-c4ccccc4F)co3)ccc21,> 10000
10,CCn1c2ccccc2c2cc(NC(=O)CCn3cc(-c4ccccc4F)nn3)ccc21,> 10000
11,CC(C)c1ccc(NC(=O)CCc2nc(-c3ccc(F)cc3Cl)no2)cc1,2000
12,O=C(CCc1nc(-c2ccc(F)cc2Cl)no1)Nc1ccc(C(F)(F)F)cc1,> 10000

# Target: T2, Cannabinoid receptor 2 (Homo sapiens, UniProt P34972)
# Test: Agonist activity at human recombinant CB2 receptor expressed in Sf9 cells by GTP-europium binding assay
# Summary of the method: as §1
# T2 sequence (P34972 whole entry): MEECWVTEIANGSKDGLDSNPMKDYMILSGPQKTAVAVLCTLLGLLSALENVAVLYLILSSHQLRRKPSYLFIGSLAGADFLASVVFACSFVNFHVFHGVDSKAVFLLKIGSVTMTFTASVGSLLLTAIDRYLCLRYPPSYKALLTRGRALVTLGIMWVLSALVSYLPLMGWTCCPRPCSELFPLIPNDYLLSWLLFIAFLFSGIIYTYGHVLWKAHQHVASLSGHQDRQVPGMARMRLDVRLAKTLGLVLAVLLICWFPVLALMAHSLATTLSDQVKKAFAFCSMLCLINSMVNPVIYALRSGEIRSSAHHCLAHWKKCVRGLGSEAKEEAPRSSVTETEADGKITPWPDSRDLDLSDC
row,Compound,EC50 [nM]
1,CCn1c2ccccc2c2cc(NC(=O)CCc3nc(-c4ccccc4)no3)ccc21,150
2,CCn1c2ccccc2c2cc(NC(=O)CCc3nc(-c4cccc(Cl)c4)no3)ccc21,410
3,CCn1c2ccccc2c2cc(NC(=O)CCc3cc(-c4ccccc4F)no3)ccc21,270
4,CCn1c2ccccc2c2cc(NC(=O)CCc3nc(-c4ccccc4C(C)C)no3)ccc21,670
5,CCn1c2ccccc2c2cc(NC(=O)CCc3nc(-c4ccc(F)cc4C)no3)ccc21,0.089
6,CCn1c2ccccc2c2cc(NC(=O)CCc3nc(-c4ccc(F)cc4)no3)ccc21,9.8
7,Fc1ccc(-c2noc(CCCNc3nc4ccc(Cl)cc4s3)n2)c(Cl)c1,170
8,CC(C)(C)c1ncc(NC(=O)CCc2nc(-c3ccc(F)cc3Cl)no2)cn1,5.4
9,CCn1c2ccccc2c2cc(NC(=O)CCc3nc(C4CCOCC4)no3)ccc21,42
10,CCn1c2ccccc2c2cc(NC(=O)CCc3nc(-c4ccccc4F)co3)ccc21,2000
11,CCn1c2ccccc2c2cc(NC(=O)CCn3cc(-c4ccccc4F)nn3)ccc21,470
12,CC(C)c1ccc(NC(=O)CCc2nc(-c3ccc(F)cc3Cl)no2)cc1,10
13,O=C(CCc1nc(-c2ccc(F)cc2Cl)no1)Nc1ccc(C(F)(F)F)cc1,75

# Target: T1, Cannabinoid receptor 1
# Test: Agonist activity at human recombinant CB1 receptor expressed in Sf9 cells by GTP-europium binding assay relative to CP-55940
# Summary of the method: as §1, with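 “µg/well). Incubation was 45 min at room temperature, then filtration and washing, with fluorescence read at 615 nm.” for “µg/well).”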
row,Compound,Emax [%]
1,CCn1c2ccccc2c2cc(NC(=O)CCc3nc(-c4ccc(F)cc4C)no3)ccc21,24
2,CCn1c2ccccc2c2cc(NC(=O)CCc3nc(-c4ccc(F)cc4)no3)ccc21,55
3,Fc1ccc(-c2noc(CCCNc3nc4ccc(Cl)cc4s3)n2)c(Cl)c1,16
4,CC(C)c1ccc(NC(=O)CCc2nc(-c3ccc(F)cc3Cl)no2)cc1,23

# Target: T2, Cannabinoid receptor 2
# Test: Agonist activity at human recombinant CB2 receptor expressed in Sf9 cells by GTP-europium binding assay relative to CP-55940
# Summary of the method: as §1, with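 “µg/well). Incubation was 45 min at room temperature, then filtration and washing, with fluorescence read at 615 nm.” for “µg/well).”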
row,Compound,Emax [%]
1,CCn1c2ccccc2c2cc(NC(=O)CCc3nc(-c4ccccc4)no3)ccc21,100
2,CCn1c2ccccc2c2cc(NC(=O)CCc3nc(-c4cccc(Cl)c4)no3)ccc21,87
3,CCn1c2ccccc2c2cc(NC(=O)CCc3cc(-c4ccccc4F)no3)ccc21,64
4,CCn1c2ccccc2c2cc(NC(=O)CCc3nc(-c4ccccc4C(C)C)no3)ccc21,88
5,CCn1c2ccccc2c2cc(NC(=O)CCc3nc(-c4ccc(F)cc4C)no3)ccc21,120
6,CCn1c2ccccc2c2cc(NC(=O)CCc3nc(-c4ccc(F)cc4)no3)ccc21,95
7,Fc1ccc(-c2noc(CCCNc3nc4ccc(Cl)cc4s3)n2)c(Cl)c1,100
8,CC(C)(C)c1ncc(NC(=O)CCc2nc(-c3ccc(F)cc3Cl)no2)cn1,91
9,CCn1c2ccccc2c2cc(NC(=O)CCc3nc(C4CCOCC4)no3)ccc21,94
10,CCn1c2ccccc2c2cc(NC(=O)CCc3nc(-c4ccccc4F)co3)ccc21,46
11,CCn1c2ccccc2c2cc(NC(=O)CCn3cc(-c4ccccc4F)nn3)ccc21,15
12,CC(C)c1ccc(NC(=O)CCc2nc(-c3ccc(F)cc3Cl)no2)cc1,130
13,O=C(CCc1nc(-c2ccc(F)cc2Cl)no1)Nc1ccc(C(F)(F)F)cc1,120

# Target: T1, Cannabinoid receptor 1
# Test: Agonist activity at human recombinant CB1 receptor expressed in CHO-K1 cells assessed as inhibition of forskolin-stimulated intracellular cAMP level
# Type: functional, cell-based
# Summary of the method: (§2)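 CHO-K1 cells stably expressing human or rat CB1 or CB2 were used. Compounds were diluted from DMSO into HBSS/HEPES/BSA buffer containing 60 µM forskolin, then combined with 5000 cells/well plus Alexa647 anti-cAMP antibody, 1 h at room temperature. A biotinylated-cAMP detection mix was added for another 1 h.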
row,Compound,EC50 [nM]
1,CCn1c2ccccc2c2cc(NC(=O)CCc3nc(-c4ccc(F)cc4C)no3)ccc21,> 1000
2,CCn1c2ccccc2c2cc(NC(=O)CCc3nc(-c4ccc(F)cc4)no3)ccc21,330
3,Fc1ccc(-c2noc(CCCNc3nc4ccc(Cl)cc4s3)n2)c(Cl)c1,> 1000
4,CC(C)(C)c1ncc(NC(=O)CCc2nc(-c3ccc(F)cc3Cl)no2)cn1,> 1000
5,CCn1c2ccccc2c2cc(NC(=O)CCc3nc(C4CCOCC4)no3)ccc21,> 1000
6,O=C(CCc1nc(-c2ccc(F)cc2Cl)no1)Nc1ccc(C(F)(F)F)cc1,> 1000

# Target: T2, Cannabinoid receptor 2
# Test: Agonist activity at human recombinant CB2 receptor expressed in CHO-K1 cells assessed as inhibition of forskolin-stimulated intracellular cAMP level
# Type: functional, cell-based
# Summary of the method: as §2
row,Compound,EC50 [nM]
1,CCn1c2ccccc2c2cc(NC(=O)CCc3nc(-c4ccc(F)cc4C)no3)ccc21,0.47
2,CCn1c2ccccc2c2cc(NC(=O)CCc3nc(-c4ccc(F)cc4)no3)ccc21,4.8
3,Fc1ccc(-c2noc(CCCNc3nc4ccc(Cl)cc4s3)n2)c(Cl)c1,110
4,CC(C)(C)c1ncc(NC(=O)CCc2nc(-c3ccc(F)cc3Cl)no2)cn1,2.9
5,CCn1c2ccccc2c2cc(NC(=O)CCc3nc(C4CCOCC4)no3)ccc21,2.4
6,O=C(CCc1nc(-c2ccc(F)cc2Cl)no1)Nc1ccc(C(F)(F)F)cc1,38

# Target: T1, Cannabinoid receptor 1
# Test: Agonist activity at human recombinant CB1 receptor expressed in CHO-K1 cells assessed as inhibition of forskolin-stimulated intracellular cAMP level relative to CP-55940
# Type: functional, cell-based
# Summary of the method: as §2, with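 “h. Emission at 665 nm gave concentration-response curves and EC50; Emax is expressed as a percentage of the reference agonist maximum.” for “h.”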
row,Compound,Emax [%]
1,CCn1c2ccccc2c2cc(NC(=O)CCc3nc(-c4ccc(F)cc4)no3)ccc21,24
2,Fc1ccc(-c2noc(CCCNc3nc4ccc(Cl)cc4s3)n2)c(Cl)c1,25
3,CCn1c2ccccc2c2cc(NC(=O)CCc3nc(C4CCOCC4)no3)ccc21,23

# Target: T2, Cannabinoid receptor 2
# Test: Agonist activity at human recombinant CB2 receptor expressed in CHO-K1 cells assessed as inhibition of forskolin-stimulated intracellular cAMP level relative to CP-55940
# Type: functional, cell-based
# Summary of the method: as §2, with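 “h. Emission at 665 nm gave concentration-response curves and EC50; Emax is expressed as a percentage of the reference agonist maximum.” for “h.”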
row,Compound,Emax [%]
1,CCn1c2ccccc2c2cc(NC(=O)CCc3nc(-c4ccc(F)cc4C)no3)ccc21,100
2,CCn1c2ccccc2c2cc(NC(=O)CCc3nc(-c4ccc(F)cc4)no3)ccc21,95
3,Fc1ccc(-c2noc(CCCNc3nc4ccc(Cl)cc4s3)n2)c(Cl)c1,87
4,CC(C)(C)c1ncc(NC(=O)CCc2nc(-c3ccc(F)cc3Cl)no2)cn1,97
5,CCn1c2ccccc2c2cc(NC(=O)CCc3nc(C4CCOCC4)no3)ccc21,98
6,O=C(CCc1nc(-c2ccc(F)cc2Cl)no1)Nc1ccc(C(F)(F)F)cc1,94

# Target: Cannabinoid receptor 1 (Rattus norvegicus, UniProt P20272)
# Test: Agonist activity at rat recombinant CB1 receptor expressed in CHO-K1 cells assessed as inhibition of forskolin-stimulated intracellular cAMP level
# Type: functional, cell-based
# Summary of the method: as §2
# Cannabinoid receptor 1 (Rattus norvegicus, UniProt P20272), sequence (P20272 whole entry): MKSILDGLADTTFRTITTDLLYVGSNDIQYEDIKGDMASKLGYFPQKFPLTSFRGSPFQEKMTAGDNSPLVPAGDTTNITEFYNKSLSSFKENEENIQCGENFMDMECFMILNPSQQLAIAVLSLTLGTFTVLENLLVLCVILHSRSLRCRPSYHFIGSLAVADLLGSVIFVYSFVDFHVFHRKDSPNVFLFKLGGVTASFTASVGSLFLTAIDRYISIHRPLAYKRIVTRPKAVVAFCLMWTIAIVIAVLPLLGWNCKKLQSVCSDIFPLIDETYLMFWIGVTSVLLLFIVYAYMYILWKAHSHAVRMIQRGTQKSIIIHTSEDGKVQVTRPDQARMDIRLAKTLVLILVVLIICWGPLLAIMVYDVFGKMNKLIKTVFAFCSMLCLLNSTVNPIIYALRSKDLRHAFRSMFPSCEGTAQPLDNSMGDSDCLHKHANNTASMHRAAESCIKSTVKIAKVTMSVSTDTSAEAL
row,Compound,EC50 [nM]
1,CCn1c2ccccc2c2cc(NC(=O)CCc3nc(-c4ccc(F)cc4C)no3)ccc21,280
2,CCn1c2ccccc2c2cc(NC(=O)CCc3nc(-c4ccc(F)cc4)no3)ccc21,650
3,Fc1ccc(-c2noc(CCCNc3nc4ccc(Cl)cc4s3)n2)c(Cl)c1,> 1000
4,CC(C)(C)c1ncc(NC(=O)CCc2nc(-c3ccc(F)cc3Cl)no2)cn1,570
5,CCn1c2ccccc2c2cc(NC(=O)CCc3nc(C4CCOCC4)no3)ccc21,150
6,O=C(CCc1nc(-c2ccc(F)cc2Cl)no1)Nc1ccc(C(F)(F)F)cc1,> 1000

# Target: T3, Cannabinoid receptor 2 (Rattus norvegicus, UniProt Q9QZN9)
# T3 sequence (Q9QZN9 whole entry): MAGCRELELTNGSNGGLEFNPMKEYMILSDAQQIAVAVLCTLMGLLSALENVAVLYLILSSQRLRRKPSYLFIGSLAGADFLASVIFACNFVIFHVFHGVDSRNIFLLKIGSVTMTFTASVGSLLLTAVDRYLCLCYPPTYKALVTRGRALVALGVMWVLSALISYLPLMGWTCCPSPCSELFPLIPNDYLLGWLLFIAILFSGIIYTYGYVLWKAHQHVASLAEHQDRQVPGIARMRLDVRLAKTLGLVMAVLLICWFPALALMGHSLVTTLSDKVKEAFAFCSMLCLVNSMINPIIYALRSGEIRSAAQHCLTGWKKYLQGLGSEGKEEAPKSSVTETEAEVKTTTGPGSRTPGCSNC
# Test: Agonist activity at rat recombinant CB2 receptor expressed in CHO-K1 cells assessed as inhibition of forskolin-stimulated intracellular cAMP level
# Type: functional, cell-based
# Summary of the method: as §2, with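 “h. Emission at 665 nm gave concentration-response curves and EC50; Emax is expressed as a percentage of the reference agonist maximum.” for “h.”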
row,Compound,EC50 [nM]
1,CCCCCCC(C)(C)c1ccc([C@@H]2C[C@H](O)CC[C@H]2CCCO)c(O)c1 [CP-55940],0.34
2,CCn1c2ccccc2c2cc(NC(=O)CCc3nc(-c4ccc(F)cc4C)no3)ccc21,0.27
3,CCn1c2ccccc2c2cc(NC(=O)CCc3nc(-c4ccc(F)cc4)no3)ccc21,3.2
4,Fc1ccc(-c2noc(CCCNc3nc4ccc(Cl)cc4s3)n2)c(Cl)c1,290
5,CC(C)(C)c1ncc(NC(=O)CCc2nc(-c3ccc(F)cc3Cl)no2)cn1,1.3
6,CCn1c2ccccc2c2cc(NC(=O)CCc3nc(C4CCOCC4)no3)ccc21,0.38
7,O=C(CCc1nc(-c2ccc(F)cc2Cl)no1)Nc1ccc(C(F)(F)F)cc1,58

# Target: Cannabinoid receptor 1 (Rattus norvegicus) (UniProt P20272)
# Test: Agonist activity at rat recombinant CB1 receptor expressed in CHO-K1 cells assessed as inhibition of forskolin-stimulated intracellular cAMP level relative to CP-55940
# Type: functional, cell-based
# Summary of the method: as §2, with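 “h. Emission at 665 nm gave concentration-response curves and EC50; Emax is expressed as a percentage of the reference agonist maximum.” for “h.”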
# Cannabinoid receptor 1 (Rattus norvegicus), sequence (P20272 whole entry): as the sequence (P20272 whole entry) above
row,Compound,Emax [%]
1,CCn1c2ccccc2c2cc(NC(=O)CCc3nc(-c4ccc(F)cc4C)no3)ccc21,81
2,CCn1c2ccccc2c2cc(NC(=O)CCc3nc(-c4ccc(F)cc4)no3)ccc21,65
3,Fc1ccc(-c2noc(CCCNc3nc4ccc(Cl)cc4s3)n2)c(Cl)c1,45
4,CC(C)(C)c1ncc(NC(=O)CCc2nc(-c3ccc(F)cc3Cl)no2)cn1,67
5,CCn1c2ccccc2c2cc(NC(=O)CCc3nc(C4CCOCC4)no3)ccc21,110

# Target: T4, Cannabinoid receptor 2 (Rattus norvegicus) (UniProt Q9QZN9)
# T4 sequence (whole entry): T3 sequence (Q9QZN9 whole entry)
# Test: Agonist activity at rat recombinant CB2 receptor expressed in CHO-K1 cells assessed as inhibition of forskolin-stimulated intracellular cAMP level relative to CP-55940
# Type: functional, cell-based
# Summary of the method: as §2, with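 “h. Emission at 665 nm gave concentration-response curves and EC50; Emax is expressed as a percentage of the reference agonist maximum.” for “h.”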
row,Compound,Emax [%]
1,CCn1c2ccccc2c2cc(NC(=O)CCc3nc(-c4ccc(F)cc4C)no3)ccc21,110
2,CCn1c2ccccc2c2cc(NC(=O)CCc3nc(-c4ccc(F)cc4)no3)ccc21,90
3,Fc1ccc(-c2noc(CCCNc3nc4ccc(Cl)cc4s3)n2)c(Cl)c1,66
4,CC(C)(C)c1ncc(NC(=O)CCc2nc(-c3ccc(F)cc3Cl)no2)cn1,99
5,CCn1c2ccccc2c2cc(NC(=O)CCc3nc(C4CCOCC4)no3)ccc21,100
6,O=C(CCc1nc(-c2ccc(F)cc2Cl)no1)Nc1ccc(C(F)(F)F)cc1,90
